Results from article PMC9115729 (Bioorganic & medicinal chemistry, 2020).

Columns and labels:
[1] = assay type: physicochemical; details: final concentrations of 1-10 μM
[2] = target: T1, human kidney-type glutaminase (hKGA124-669) (Homo sapiens, UniProt O94925); assay: in vitro GLS assay with L-[3H]-glutamine as substrate; assay type: biochemical; details: for GLS inhibitory potency in words: comparison with compounds 8 and 3a
T1 sequence (O94925 124-669): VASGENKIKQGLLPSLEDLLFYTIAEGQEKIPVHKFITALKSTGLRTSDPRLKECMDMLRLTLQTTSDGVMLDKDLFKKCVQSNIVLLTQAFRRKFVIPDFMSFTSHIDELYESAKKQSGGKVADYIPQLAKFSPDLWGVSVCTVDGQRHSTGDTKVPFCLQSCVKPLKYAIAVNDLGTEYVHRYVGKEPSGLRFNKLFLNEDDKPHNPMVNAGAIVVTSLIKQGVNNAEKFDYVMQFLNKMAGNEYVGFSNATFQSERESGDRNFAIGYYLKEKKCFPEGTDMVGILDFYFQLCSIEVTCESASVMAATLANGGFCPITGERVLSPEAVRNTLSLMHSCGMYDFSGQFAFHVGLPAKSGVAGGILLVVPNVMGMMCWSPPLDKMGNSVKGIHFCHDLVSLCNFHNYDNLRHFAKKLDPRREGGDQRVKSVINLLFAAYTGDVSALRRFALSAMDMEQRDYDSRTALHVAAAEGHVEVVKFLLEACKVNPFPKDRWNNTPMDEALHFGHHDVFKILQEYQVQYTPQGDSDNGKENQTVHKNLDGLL

GLS = details: read-out: GLS inhibition IC50; literature value; cited from earlier work
[3] = Aqueous solubility by the shake flask method; assay type: physicochemical; details: PBS buffer, 37 °C, pH 7.4, aqueous buffer, thermodynamic from solid
How it was run: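 Test compound added to PBS (pH 7.4) at 5 mg/mL and shaken at 1000 rpm for 24 h at 37 °C to reach saturation. The solution was then passed through a 0.45 μm PTFE filter and the filtrate diluted. Concentration was quantified by UHPLC–Orbitrap MS on a C18 column (35 °C) with a 0.1% formic acid water/acetonitrile gradient, against a 5-10000 nM calibration curve.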

| Structure (SMILES) | GLS inhibitory potency in words [2] | further results |
| --- | --- | --- |
| O=C(Cc1ccccc1)Nc1nnc(CCSc2nnc(NC(=O)Cc3ccccc3)s2)s1 [Compound 3a, 2-Phenyl-N-(5-(2-(5-(2-phenylacetamido)-1,3,4-thiadiazol-2-yl)ethylthio)-1,3,4-thiadiazol-2-yl)acetamide] |  | behaviour on addition of stock solution to cell culture media [1]: precipitation |
| O=C(Cc1ccccc1)Nc1ccc(SCCc2nnc(NC(=O)Cc3ccccc3)s2)nn1 [Compound 19, 2-Phenyl-N-(6-(2-(5-(2-phenylacetamido)-1,3,4-thiadiazol-2-yl)ethylthio)pyridazin-3-yl)acetamide] | substantially weaker potency |  |
| O=C(Cc1ccccc1)Nc1nnc(CSCc2nnc(NC(=O)Cc3ccccc3)s2)s1 [Compound 2b, N,N’-(5,5’-Thiobis(methylene)bis(1,3,4-thiadiazole-5,2-diyl))bis(2-phenylacetamide), reference compound] | negligible activity | IC50 (GLS): > 20 µM; GLS inhibitory activity ([2]; at concentrations up to 100 μM): no inhibitory activity |
| O=C(Cc1ccccc1)Nc1ccc(CCSc2nnc(NC(=O)Cc3ccccc3)s2)nn1 [Compound 25, 2-Phenyl-N-(6-(2-(5-(2-phenylacetamido)-1,3,4-thiadiazol-2-ylthio)ethyl)pyridazin-3-yl)acetamide] | comparable | solubility at 24 h [3]: < 1 µM |
| Nc1nnc(CCSc2ccc(NC(=O)Cc3ccccc3)nn2)s1 [Compound 18, N-(6-(2-(5-Amino-1,3,4-thiadiazol-2-yl)ethylthio)pyridazin-3-yl)-2-phenylacetamide] | substantially weaker potency |  |
| Nc1nnc(SCCc2ccc(NC(=O)Cc3ccccc3)nn2)s1 [Compound 24, N-(6-(2-(5-Amino-1,3,4-thiadiazol-2-ylthio)ethyl)pyridazin-3-yl)-2-phenylacetamide] | comparable |  |
